From PubChem BioAssay
Hits are enriched below; roughly 2.1% of the tested compounds scored in any of these assays.
MC4R antagonist = MC4R antagonists of cAMP signaling, primary screen, cell-based, TR-FRET, antagonist arm of biased-ligand search; MC4R-expressing cells, MTII-stimulated cAMP, LANCE TR-FRET; AID 540295, 2011; 0.48% of 360,000 active; inhibition, % at 6.5 µM;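 active = inhibition above its plate's cutoff, the mean of tested wells on that plate plus 3 SD, cut at about 29% in these data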;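 note: 0% = Melanotan II alone and 100% = Melanotan II plus saturating MCL0020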
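material = U2OS cells stably expressing human melanocortin 4 receptor (MC4R) | also added = Melanotan II challenge | dosing = single nominal compound dose of 6.5 µM | detection = TR-FRET with Eu-cAMP and labeled anti-cAMP, 671 nm | replication = singlicate | timing = compound 30 min, challenge 1 h, detection 1 h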
MC4R barr agon = MC4R agonists recruiting beta-arrestin, primary screen, cell-based, luminescence, agonist arm of biased-ligand search; activation, % at 8.9 µM; AID 540308, 2011; Melanocortin receptor 4 (Homo sapiens), P32245; 0.98% of 360,000 active; U2OS MC4R beta-arrestin complementation; percent of melanotan II response, DMSO zero;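 active = activation above a per-plate cutoff, the mean activation of sample wells on that plate plus 3 SD, cut at about 8% in these data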
TLR9-MyD88 inh = inhibitors of TLR9-MyD88 association in cells, primary screen, cell-based, CHO, BLA complementation, fluorescence; AID 504734, 2011; CCF4 FRET ratio; Toll-like receptor 9 (Homo sapiens) + Myeloid differentiation primary response protein …; inhibition, % at 4.98 µM; 0.21% of 340,000 active;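 active = inhibition above the mean over all tested compounds plus 3 SD, cut at about 21% in these data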;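 note: 0% = DMSO only wells and 100% = clavulanate BLA inhibitor control wells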
Target sequence (Q99836 whole entry, looked up): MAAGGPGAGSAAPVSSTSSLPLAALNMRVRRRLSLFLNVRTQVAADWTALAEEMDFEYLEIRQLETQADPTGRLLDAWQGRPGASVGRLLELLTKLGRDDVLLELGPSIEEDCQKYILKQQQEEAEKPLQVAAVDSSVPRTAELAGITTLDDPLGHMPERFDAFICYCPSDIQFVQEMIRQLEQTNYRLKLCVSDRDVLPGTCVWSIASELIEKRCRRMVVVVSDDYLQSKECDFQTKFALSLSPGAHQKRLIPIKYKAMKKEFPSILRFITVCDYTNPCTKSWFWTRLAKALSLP
Target sequence (Q9NR96 whole entry, looked up): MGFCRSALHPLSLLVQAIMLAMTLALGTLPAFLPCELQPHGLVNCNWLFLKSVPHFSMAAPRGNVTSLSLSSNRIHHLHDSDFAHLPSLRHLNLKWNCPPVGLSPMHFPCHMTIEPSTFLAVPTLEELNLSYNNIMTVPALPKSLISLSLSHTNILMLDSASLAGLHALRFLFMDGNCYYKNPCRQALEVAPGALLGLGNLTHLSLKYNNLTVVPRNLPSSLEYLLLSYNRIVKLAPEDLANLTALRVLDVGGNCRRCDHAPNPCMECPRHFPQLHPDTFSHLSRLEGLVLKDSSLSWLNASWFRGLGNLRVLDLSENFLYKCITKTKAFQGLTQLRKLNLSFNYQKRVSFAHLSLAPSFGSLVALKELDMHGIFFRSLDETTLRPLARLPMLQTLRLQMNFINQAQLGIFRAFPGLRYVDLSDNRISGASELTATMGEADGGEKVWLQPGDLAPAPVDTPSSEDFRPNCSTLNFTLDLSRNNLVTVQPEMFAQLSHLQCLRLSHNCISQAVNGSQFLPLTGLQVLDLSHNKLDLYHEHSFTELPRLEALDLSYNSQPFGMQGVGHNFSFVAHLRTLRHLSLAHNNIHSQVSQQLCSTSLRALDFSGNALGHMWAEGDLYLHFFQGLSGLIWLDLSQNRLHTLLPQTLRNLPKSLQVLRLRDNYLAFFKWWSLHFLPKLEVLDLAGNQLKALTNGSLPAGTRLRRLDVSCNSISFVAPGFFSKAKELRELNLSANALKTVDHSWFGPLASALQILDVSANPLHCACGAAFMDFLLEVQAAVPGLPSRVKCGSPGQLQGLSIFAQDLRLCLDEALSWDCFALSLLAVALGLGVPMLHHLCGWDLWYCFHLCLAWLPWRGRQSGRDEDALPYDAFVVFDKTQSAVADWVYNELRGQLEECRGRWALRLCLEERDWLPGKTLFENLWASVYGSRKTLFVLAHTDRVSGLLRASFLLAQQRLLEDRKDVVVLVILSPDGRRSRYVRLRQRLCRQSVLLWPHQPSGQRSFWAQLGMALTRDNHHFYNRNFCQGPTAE
NOD2 RIPK2 PPI = NOD2-RIPK2 binding disruptors in cells, primary screen, fluorescence, CHO cells, BLA complementation; Receptor-interacting serine/threonine-protein kinase 2 (Homo sapiens), O43353; CCF4 ratio; 0.38% of 360,000 active; inhibition, % at 4.98 µM; in the data active = inhibition above about 21%;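 note: 0% = vehicle only and 100% = reference blocker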
TLR4 MyD88 comp = inhibitors of TLR4-MyD88 association in cells, primary screen, cell-based, HeLa CL3-4, BLA complementation, FRET ratio | inhibition, % at 8.4 µM | Toll-like receptor 4 (Homo sapiens) + Myeloid differentiation primary response protein … | AID 861, 2007 | 0.18% of 200,000 active | HeLa CL3-4 TLR4/MyD88 BLA complementation; in the data active = inhibition above about 25%;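 note: 0% = vehicle and 100% = reference inhibitor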
MIN6 prolif = inducers of MIN6 beta-cell proliferation, primary screen, ATP luminescence, uHTS; 0.29% of 330,000 active; proliferation, % at 10 µM; MIN6 cells proliferation, ATPlite luminescence, 48 h; cells starved in 0.2% serum; 100% = growth in 10% serum; AID 2380, 2010;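 active = compounds whose signal lies at least 3.5 SD above the mean of all wells on their plate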;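 note: 0% = DMSO-treated cells in low-serum medium and 100% = 10% serum control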
NOD2-RIPK2 conf = NOD2-RIPK2 binding disruptors, retest, confirmation, fluorescence, CHO cells, BLA complementation, triplicate; AID 624370, 2012; 70% of 1,200 active; inhibition, % at 4.98 µM; shares compounds with NOD2 RIPK2 PPI; CCF4 FRET;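 active = mean inhibition across replicates above a set limit taken from the earlier primary screen, cut at about 21% in these data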;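 note: 0% = DMSO-only wells and the high end = clavulanate BLA-blocked wells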
BLA counter = NOD2-RIPK2 counterscreen BLA reporter activity; shares compounds with NOD2 RIPK2 PPI; 57% of 1,200 active; CHO BLA reporter, CCF4 FRET ratio; AID 624371; inhibition, % at 4.98 µM;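 active = mean inhibition above the low-control mean inhibition plus three low-control SD, cut at about 11% in these data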;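 note: 0% = DMSO only wells and 100% = clavulanate high control wells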
The depositor's hits bear a star; · = no result shown.

SMILES | MC4R antagonist | MC4R barr agon | TLR9-MyD88 inh | NOD2 RIPK2 PPI | TLR4 MyD88 comp | MIN6 prolif | NOD2-RIPK2 conf | BLA counter
Cc1ccc(OCCC(=O)Nc2ccc(F)c(F)c2)cc1 | 5 | 0 | 2 | -4 | 12 | 0 | · | ·
Cc1ccccc1NC(=O)Nc1cccs1 | 4 | 1 | 0 | 0 | 7 | -2 | · | ·
O=C(COC(=O)c1ccco1)NNC(=O)c1ccc(Cl)cc1 | 10 | -4 | 3 | 4 | · | 6 | · | ·
Cc1cc(N2CCOCC2)ccc1/C=C\[N+](=O)[O-] | 3 | -3 | 7 | 51* | 14 | -6 | 55* | 4
COc1ccc(-c2noc(CNS(=O)(=O)c3ccc(NC(C)=O)cc3)n2)cc1 | -7 | 0 | -5 | 2 | · | 4 | · | ·
CCOC(=O)CSc1nc2ccccc2c(=O)n1-c1ccc(C(=O)NCCOC)cc1 | 0 | 3 | -4 | 4 | -4 | -3 | · | ·
O=C(NCC1CCCO1)c1ccccc1OCc1ccc(F)cc1 (configuration not stated) | -3 | -1 | 0 | -2 | · | 4 | · | ·
Cc1cccc(C)c1NC(=O)C(c1ccc(C#N)cc1)n1c(=O)c(-c2cc3ccccc3[nH]2)nc2ccccc21 (configuration not stated) | · | · | · | 58* | · | · | 55* | 74*
COc1ccc(-n2nc(C(=O)NCC(=O)NCCCN3CC(C)CC(C)C3)c3ccccc3c2=O)cc1Cl (configuration not stated) | -1 | 2 | -1 | -16 | · | 0 | · | ·
O=C(NCc1ccccc1)C(CCc1ccccc1)n1c(=O)c(-c2ccccc2)nc2ccccc21 (configuration not stated) | · | · | · | 29* | · | · | 6 | 1
Cc1cc(OCC(=O)NCCCn2ccnc2)c2c(C)c(C)c(=O)oc2c1 | 9 | -1 | -2 | -1 | · | -1 | · | ·
CCOc1c(Br)cc(Br)cc1/C=C1\SC(N)=NC1=O | -1 | -1 | 4 | 32* | · | 0 | 3 | -3
O=C(CCC1CCCN(Cc2ccc3c(c2)OCCO3)C1)NCc1ccc(F)c(F)c1 (configuration not stated) | -2 | -2 | -7 | 3 | -5 | 0 | · | ·
O=C(Nc1ccc(Cl)c(C(F)(F)F)c1)C1Cc2c(-c3ccc4c(c3)OCO4)ccnc2O1 (configuration not stated) | 9 | -1 | · | 0 | · | · | · | ·
Cc1cccc(C)c1NC(=O)C(c1cccc2ccccc12)n1c(=O)c(-c2cc3ccccc3[nH]2)nc2ccccc21 (configuration not stated) | · | · | · | 42* | · | · | 38* | 64*
CC(C)N1CCC2(CC1)N=C(c1ccc3c(c1)OCO3)CC(c1cc(Cl)ccc1O)N2 (configuration not stated) | 7 | -2 | 15 | 21* | 10 | -4 | 10 | 2
O=C(Cn1sc2ccccc2c1=O)Nc1ccc(Cl)cc1 | 3 | -2 | 5 | 21* | · | · | 42* | 7
Cc1cccc(C)c1NC(=O)C(c1ccccc1F)n1c(=O)c(-c2cc3ccccc3[nH]2)nc2ccccc21 (configuration not stated) | · | · | · | 50* | · | · | 46* | 68*
COc1ccccc1N1C(=O)C2C(C(=O)c3ccccc3)=NN(c3ccc(Br)cc3)C2C1=O (configuration not stated) | 0 | 3 | · | 25* | · | -4 | 81* | 83*
Cc1cc(Cl)c(S(=O)(=O)N2CCCC2)cc1OCC(N)=O | -6 | 3 | 4 | -9 | 16 | -5 | · | ·
CCC(C)(C)NC(=O)C(c1cccc(OC)c1OC)N(Cc1ccc(OC)cc1)C(=O)CCC(=O)Nc1cc(C)on1 (configuration not stated) | 9 | 1 | -9 | 5 | · | 0 | · | ·
O=C(Nc1nc2cc3c(cc2s1)OCO3)c1cccc(N2C(=O)CCC2=O)c1 | 9 | 2 | -1 | -4 | · | -5 | · | ·
C=C1C(=O)[C@]23C[C@H]1CCC2[C@]1(C)CCC[C@@](C)(C(=O)O)C1C[C@@H]3O (some centres not stated) | · | · | · | 22* | · | · | 33* | 2
O=C(NCc1ccccc1)C(c1cccc2ccccc12)n1c(=O)c(-c2cc3ccccc3[nH]2)nc2ccccc21 (configuration not stated) | · | · | · | 43* | · | · | 41* | 66*
CCCCCNC(=O)C(c1ccc(-c2ccccc2)cc1)n1c(=O)c(-c2cc3ccccc3[nH]2)nc2ccccc21 (configuration not stated) | · | · | · | 25* | · | · | 37* | 64*
SMILES | MC4R antagonist | MC4R barr agon | TLR9-MyD88 inh | NOD2 RIPK2 PPI | TLR4 MyD88 comp | MIN6 prolif | NOD2-RIPK2 conf | BLA counter
O=C(NCC1CCCO1)c1csc(Nc2cccc3ccccc23)n1 (configuration not stated) | 6 | -3 | 7 | -1 | 1 | 0 | · | ·
Cc1cc(NC(=O)CN2C(=O)NC3(CCC(C)CC3)C2=O)no1 (configuration not stated) | 10 | 0 | -5 | -2 | 2 | · | · | ·
COc1ccc(OC)c(-c2cc(C(=O)Nc3c(C)nn(Cc4ccccc4)c3C)no2)c1 | 3 | -1 | 4 | -14 | 5 | 1 | · | ·
CCOC(=O)c1nn(-c2ccccc2F)c2nc(-c3ccco3)c(C#N)c(=O)n12 | 21 | 6 | -6 | 0 | -5 | 2 | · | ·
CCCC(=O)OCC(=O)Nc1ccccc1C#N | 8 | 0 | 1 | -11 | 1 | -4 | · | ·
Cc1cccc(NS(=O)(=O)c2cc([N+](=O)[O-])ccc2C)n1 | 25 | -1 | 10 | 42* | 7 | -1 | -2 | -5
COC(=O)c1sc(-c2ccc(Cl)cc2)cc1NC(=O)COCC(=O)O | 12 | 2 | 8 | -3 | · | -2 | · | ·
COC(=O)c1cc(=O)n(-c2ccccc2)c(=Nc2ccccc2)s1 | 11 | 3 | -1 | -2 | 3 | -7 | · | ·
COc1ccc(-c2nc(CS(=O)CC(=O)NC3CCCc4ccccc43)c(C)o2)cc1OC (configuration not stated) | 2 | 1 | -4 | 27* | -10 | 4 | -8 | -6
CCOC(=O)Nc1ccc2c3c(cccc13)-c1ccccc1-2 | -3 | -1 | 16 | 34* | · | · | 31* | 47*
COC(=O)c1ccc(N2C(c3cc(OC)cc(OC)c3)=Cc3ccc(-c4ccc(C(N)=O)cc4)cc3C2CC(=O)C2CC2)cc1 (configuration not stated) | · | · | · | 34* | · | · | 36* | 59*
CCCCNc1c(-c2ccc(-c3ccc(C(C)=O)cc3)c(OC)c2)nc2cnccn12 | 13 | 1 | 9 | 23* | · | -7 | 21 | 30*
